# Beta cell apopt = inhibitors of cytokine-induced beta cell apoptosis, primary screen, luminescence | INS-1E cytokine-induced death, ATP luminescence, 48 h; percent of positive-control rescue, neutral wells zero | protection from apoptosis, % (test concentration not listed) | 300,000 tested, 0.8% active | AID 435005, 2010;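 active = Every replicate reaches about 75%, or at least half do and their mean reaches it too, limit read from the data; inconclusive = At least half of replicates reach the limit but their mean does not; inactive = Under half of replicates reach the limit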;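 also: 0% = cytokine-treated negative control wells and 100% = positive control rescue; higher means more ATP so stronger rescue from cytokine killing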
# Mdm2-MdmX inh = inhibitors of human Mdm2-MdmX association, primary screen, cell-based, luminescence, split luciferase, SaOS-2, uHTS. SaOS-2 split-luciferase Mdm2/MdmX complementation. inhibition, % at 8 µM. 330,000 tested, 3% active;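 active = inhibition of at least 50% at 8 µM in the primary screen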
# Target sequence (O15151 whole entry, looked up): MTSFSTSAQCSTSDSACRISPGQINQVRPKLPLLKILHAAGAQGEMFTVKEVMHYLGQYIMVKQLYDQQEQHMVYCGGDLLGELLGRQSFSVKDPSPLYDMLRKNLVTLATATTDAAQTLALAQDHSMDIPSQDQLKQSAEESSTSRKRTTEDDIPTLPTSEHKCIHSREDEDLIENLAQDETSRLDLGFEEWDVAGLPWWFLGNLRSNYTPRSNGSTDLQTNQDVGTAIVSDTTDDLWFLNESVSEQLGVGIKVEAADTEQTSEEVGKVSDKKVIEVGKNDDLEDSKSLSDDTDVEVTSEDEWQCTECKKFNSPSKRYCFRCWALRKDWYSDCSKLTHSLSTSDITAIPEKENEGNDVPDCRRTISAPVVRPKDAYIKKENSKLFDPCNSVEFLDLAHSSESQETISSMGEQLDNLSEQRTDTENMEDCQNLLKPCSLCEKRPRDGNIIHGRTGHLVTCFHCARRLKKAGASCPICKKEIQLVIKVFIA
# Target sequence (Q00987 whole entry, looked up): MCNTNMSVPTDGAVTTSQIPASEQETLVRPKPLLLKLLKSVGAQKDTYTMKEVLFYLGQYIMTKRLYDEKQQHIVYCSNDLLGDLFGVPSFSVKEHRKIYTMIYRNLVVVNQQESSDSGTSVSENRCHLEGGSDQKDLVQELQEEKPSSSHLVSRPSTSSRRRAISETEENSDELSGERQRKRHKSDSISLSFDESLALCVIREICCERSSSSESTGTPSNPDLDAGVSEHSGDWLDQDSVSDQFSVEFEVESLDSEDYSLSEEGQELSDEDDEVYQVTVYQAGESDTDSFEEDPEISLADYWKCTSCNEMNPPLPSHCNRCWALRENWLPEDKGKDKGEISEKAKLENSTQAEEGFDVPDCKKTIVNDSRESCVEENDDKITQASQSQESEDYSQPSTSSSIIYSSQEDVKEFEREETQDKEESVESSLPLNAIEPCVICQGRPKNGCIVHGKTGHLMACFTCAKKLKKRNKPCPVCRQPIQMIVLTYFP
# CSC inhib = cancer stem cell viability inhibitors, primary screen, luminescence; AID 2717, 2010; 300,000 tested, 1.1% active; inhibition, % at 7.5 µM; cancer stem cell-like cells viability; in the data active = inhibition above about 75%; inconclusive = no clear call, values can overlap the other calls; tested in HMLE shEcad cells
# Calb FLC = C. albicans growth inhibition with fluconazole, primary screen, CaCi-2 strain, Alamar Blue fluorescence. 300,000 tested, 0.57% active. C. albicans CaCi-2 (fluconazole-resistant clinical isolate) + fluconazole, 48 h. growth inhibition, % (test concentration not listed);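 active = growth inhibition above about 58% in most replicates, limit read from the data, passing the limit was not always enough; inconclusive = exactly half the replicates above a set limit; inactive = most replicates below a set limit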;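 also: all wells also contain fluconazole at 8 µg/ml as a sub-toxic cotreatment; 0% = median of DMSO wells and 100% = median of geldanamycin control wells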
# NLRP3 yeast inh = NALP3 inflammasome inhibitors in reconstituted yeast, primary screen, luminescence, uHTS | Yeast reconstituted NLRP3/ASC/caspase-1, beta-gal luminescence, 24 h | inhibition, % at 10 µM | 330,000 tested, 0.39% active | AID 2825, 2010;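 active = inhibition of 50% or more; inactive = inhibition below 50%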;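 also: plate controls were induced DMSO wells for no effect and uninduced yeast grown without galactose for full effect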
# T cruzi inh = inhibitors of intracellular T. cruzi growth, primary screen, luminescence, NIH3T3 host cells. inhibition, % (concentration not given with the values). 300,000 tested, 1.4% active. T. cruzi beta-gal in NIH3T3, 90 h;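 active = mean inhibition across valid replicates above about 55%, limit read from the data; inconclusive = mean below that limit but half or more replicates reach it; inactive = mean below it, under half of replicates reach it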;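 also: signal also drops with host cell toxicity which is not excluded here; 0% = plate median of DMSO wells and 100% = zero luminescence signal; higher percent means less beta-gal luminescence so fewer parasites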
#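 compound dosing = single 50 nL compound addition per well in DMSO | material = NIH/3T3 host cells with β-galactosidase reporter T. cruzi | input = 5,000 host fibroblasts per well | timing = ≥90 h infection period, 3 h prior cell attachment | read-out basis = percent inhibition of parasite-derived β-gal signal | detection = GalScreen β-gal luminescence, detergent lysis, 60 min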
# Mdm2-MdmX conf = Mdm2-MdmX complex disruptors, retested hits, confirmation, luminescence, single concentration; shares compounds with Mdm2-MdmX inh; Mdm2-MdmX binding, luminescent assay; inhibition, % at 8 µM; 10,000 tested, 55% active; in the data active = inhibition above about 40%
# FLuc counter = full-length luciferase signal inhibition, confirmation, counter-screen for Mdm2/MdmX interaction inhibitor project, cell-based, single concentration, SaOS-2; shares compounds with Mdm2-MdmX inh; SaOS-2 full-length luciferase counterscreen, luminescence; inhibition, % at 8 µM; 6,200 tested, 77% active;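 active = mean inhibition at 8 µM reaching about 37%, which flags the compound as non-specific, limit read from the data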;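 also: p53-null SaOS-2 cells with luciferase driven by a doxycycline-inducible promoter; compound on cells about two nights before reading with doxycycline added after day one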
# Active calls of the source: *; ? = inconclusive; / = not tested or not shown. Compounds with a hit are over-represented: about 5.3% of the library has one in this group of screens.
SMILES,Beta cell apopt,Mdm2-MdmX inh,CSC inhib,Calb FLC,NLRP3 yeast inh,T cruzi inh,Mdm2-MdmX conf,FLuc counter
CC1(C(=O)NC(=S)NNC(=O)c2ccncc2)CCCCC1,/,32.5,0.6,-5.0,23.2,-1.5,/,/
COc1ccc(-c2cc(C(=O)Nc3ccc4c(c3)OCO4)no2)cc1OC,4.9,22.0,16.9,-20.7,11.5,8.1,/,/
Nc1nonc1-n1nnc(C(=O)N/N=C/c2ccc(F)cc2)c1-c1ccc2c(c1)OCO2,-0.4,58.9*,6.0,-1.7,8.4,-21.8,-8.9,/
Cc1ccc2nc3c(c(N)c2c1)CCN3c1ccccc1,11.6,6.6,4.4,0.6,15.0,28.2,/,/
CCN1CCN(c2ccc(S(=O)(=O)N3CCCCC3)cc2NC(=O)/C=C/c2ccc([N+](=O)[O-])cc2)CC1,3.8,98.5*,-1.5,-3.0,11.5,50.4,91.7*,47.6*
COc1ccc(-c2nn(Cc3ccccc3)cc2C(=O)N2CCN(c3ccccn3)CC2)cc1OC,-8.1,23.2,-3.2,/,7.7,/,/,/
CC(C)(C)c1ccc(C(=O)NCCCn2ccnc2)cc1,7.6,6.6,-5.4,4.2,6.3,-12.6,/,/
CCOC(=O)Cn1nc(-c2ccc(F)cc2)cc(Cc2ccccc2)c1=O,-3.1,17.9,-8.6,18.1,22.6,17.7,/,/
CCn1c(/C=C/Nc2ccccc2)[n+](CC)c2cc(Cl)c(Cl)cc21,4.3,97.5*,10.3,-7.5,8.3,-22.8,27.5,/
CCCCNc1ccc(C(CC(N)=O)NC(=O)Cc2ccc(Br)cc2)cc1[N+](=O)[O-] (stereo not given),-11.0,86.6*,7.0,-6.3,13.7,-22.3,60.2*,53.1*
CCOC(=O)C1=C(Cn2cnc3ccccc32)NC(=O)NC1c1ccc(Cl)cc1 (stereo not given),4.0,10.2,/,12.4,19.9,10.7,/,/
CCOC(=O)c1sc2nc(C)nc(NCc3ccccc3)c2c1C,-12.7,52.0*,0.8,-4.7,11.7,22.0,25.8,112.9*
CN(C)S(=O)(=O)c1cccc(NC(=O)c2cccc(S(=O)(=O)N3CCCCC3)c2)c1,-4.1,28.9,/,-9.0,-1.8,-12.8,/,/
O=C(Nc1ccc([N+](=O)[O-])cc1Br)c1cc2ccccc2nc1Cl,2.7,84.6*,-6.7,-4.4,6.7,-4.6,12.6,/
C#CCNC(=O)C1=C[C@H](c2csc3ccccc23)C[C@H](OCc2ccc(CO)cc2)O1,-3.3,6.3,-8.1,-19.2,7.0,24.6,/,/
CC[C@@H](C)[C@H](CN[C@H](CNC)C(C)C)NC[C@@H](C)c1ccc(CC(C)C)cc1,19.1,98.2*,45.5,15.1,31.2,36.8,100.0*,52.3*
O=C(NCCc1c[nH]c2ccccc12)c1ccc2[nH]c(=O)c(=O)[nH]c2c1,/,4.4,/,12.6,-4.5,-4.9,/,/
CCc1ccc2nc(N=C(N)N)nc(C)c2c1,15.4,58.8*,16.6,?,-9.4,31.3,42.0*,81.8*
COc1ccccc1NC(=O)COC(=O)C12CC3CC(CC(Br)(C3)C1)C2,-3.8,9.3,-22.1,/,24.8,/,/,/
COCCn1c(=O)[nH]c2cc(C(=O)NCCc3ccc(S(N)(=O)=O)cc3)ccc2c1=O,4.6,-33.0,11.5,8.2,8.8,4.7,/,/
O=C1/C(=C/c2ccccc2F)SC(=S)N1CC(=O)N1CCCCC1c1cccnc1 (stereo not given),-46.8,78.9*,25.7,-14.4,4.2,17.9,40.6*,20.0
Cc1cc(/C=N/Nc2ncnc(N)c2[N+](=O)[O-])c(C)n1-c1ccccc1,16.2,64.7*,3.2,-2.8,9.0,4.5,70.5*,53.7*
O=C(CN1CCN(Cc2ccccc2)CC1)NNC(=O)c1ccc(Cl)cc1,0.2,-0.1,13.8,1.8,18.0,-4.5,/,/
COC(=O)C1=C(C)N(Cc2ccccc2)C(=NCCc2c[nH]c3ccccc23)N[C@H]1c1cccc(C(F)(F)F)c1,1.8,100.5*,/,/,2.5,/,40.7*,58.0*
COc1ccc(C(=O)NC(=S)Nc2nc(-c3ccc(OC)c(Br)c3)cs2)cc1Br,19.1,21.1,26.9,/,15.2,26.3,/,/
SMILES,Beta cell apopt,Mdm2-MdmX inh,CSC inhib,Calb FLC,NLRP3 yeast inh,T cruzi inh,Mdm2-MdmX conf,FLuc counter
O=C(NCCCO)C(=O)NCc1ccccn1,-3.5,1.3,-9.4,-6.1,1.6,-3.3,/,/
CC1CCC(C(C)C)C(OC(=O)Cn2c(-c3ccc(F)cc3)[n+](C)c3ccccc32)C1 (stereo not given),105.1*,89.0*,9.8,/,1.7,/,93.2*,56.5*
COc1ccc(NC(=O)c2cc(-c3ccc4c(c3)OCO4)on2)cc1OC,3.7,67.9*,10.6,-9.7,0.6,-3.1,44.8*,97.1*
O[C@@H](c1cc(C(F)(F)F)nc2c(C(F)(F)F)cccc12)[C@H]1CCCCN1,-14.4,99.2*,36.8,/,32.8,33.2,77.8*,46.6*
CCn1cc(C2N3CC4(C)CN2CC(C)(C3)C4=O)c2ccccc21 (stereo not given),1.2,13.2,-9.0,2.0,11.5,-9.6,/,/
Cn1nc(C(F)(F)F)c2cc(C(=O)NC3CC3)sc21,-0.5,-5.7,/,-1.7,23.9,-4.8,/,/
N#Cc1cn(-c2ccccc2)nc1-c1ccccc1,3.3,19.5,7.1,0.2,-9.6,-6.4,/,/
O=C(/C=C/c1cccc(Cl)c1)Nn1c(-c2cccs2)nc2ccccc2c1=O,3.3,-10.0,20.7,26.1,4.9,23.5,/,/
COc1ccc(Nc2nc(N)nc(CCl)n2)cc1,0.9,87.0*,-3.2,-10.7,-0.9,51.8,87.0*,52.1*
S=C(NCc1ccc2[nH]c3c(c2c1)CCCC3)Nc1ccccc1,-8.3,70.5*,/,3.3,3.5,-16.3,14.8,/
CC1CCCN(CCOCCOc2ccc(Cl)cc2Br)C1 (stereo not given),4.6,32.6,18.0,4.9,34.4,?,/,/
COc1cccc(-c2ccc3ncnc(NCc4cccnc4)c3c2)c1,-7.4,68.5*,/,/,9.7,/,48.4*,22.6
O=C(NC(=S)NNC(=O)c1cnccn1)c1ccc(Cl)cc1,3.7,69.2*,94.1*,94.4*,12.7,10.8,39.5,47.7*
